From ChEMBL document CHEMBL4024771, “Optimization of Orally Bioavailable Enhancer of Zeste Homolog 2 (EZH2) Inhibitors Using Ligand and Property-Based Design Strategies: Identification of Development Candidate …” (J Med Chem, 2018) come the findings set out here.

Values after ≈ are worked out from the molar mass of the structure shown. Active and inactive are the calls of the source. No cut-off for these calls is given here.

What is called inhibition in vivo is how much of the control response was suppressed. What is called IC50 is the concentration needed to halve the response being measured. What is called Ki is the equilibrium dissociation constant of an inhibitor or competing ligand from its target. A low value points to a stronger hold on the target.

The subject of data set [1] is KARPAS-422. The experiment in a line: Antitumor activity against human KARPAS422 cells harboring EZH2 Y641N mutant xenografted in mouse assessed as tumor regression at 100 mg/kg, sc qd measured 40 days post treatment termination on day 31. On the technique in general: In xenograft studies the graft and the host belong to different species.
Data set [2] relates to Mus musculus. The experiment in a line: In vivo inhibition of EZH2 in mouse xenografted with human KARPAS422 cells harboring EZH2 Y641N mutant assessed as reduction in H3K27me3 level in tumor at 100 mg/kg, po bid measured 4 hrs post last dose on day 9 relative to control. It is filed as functional. Particulars: KARPAS-422, po. The method in brief:
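Mice bearing Karpas-422 (EZH2 Y641N) xenografts were dosed with crystalline suspension orally twice daily (7 h/17 h) or subcutaneously once daily. Tumors were collected on day 9, 4 h after the last dose, for H3K27me3 quantification.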

For data set [3], the target named is Voltage-gated inwardly rectifying potassium channel KCNH2 (Homo sapiens, UniProt Q12809). The experiment in a line: Inhibition of human ERG.
For data set [4], the system named is Mus musculus. The experiment in a line: Time at which free plasma concentration stays below antiproliferative KARPAS422 cells IC90 level in mouse xenografted with human KARPAS422 cells at 100 mg/kg, po bid.
In data set [5] the target is Cytochrome P450 2D6 (Homo sapiens, UniProt P10635). The experiment in a line: Inhibition of CYP2D6 (unknown origin). Type of data set: ADME.
Data set [6] concerns the target T1, Histone-lysine N-methyltransferase EZH1 (Homo sapiens, UniProt Q92800).
T1 sequence (Q92800 whole entry): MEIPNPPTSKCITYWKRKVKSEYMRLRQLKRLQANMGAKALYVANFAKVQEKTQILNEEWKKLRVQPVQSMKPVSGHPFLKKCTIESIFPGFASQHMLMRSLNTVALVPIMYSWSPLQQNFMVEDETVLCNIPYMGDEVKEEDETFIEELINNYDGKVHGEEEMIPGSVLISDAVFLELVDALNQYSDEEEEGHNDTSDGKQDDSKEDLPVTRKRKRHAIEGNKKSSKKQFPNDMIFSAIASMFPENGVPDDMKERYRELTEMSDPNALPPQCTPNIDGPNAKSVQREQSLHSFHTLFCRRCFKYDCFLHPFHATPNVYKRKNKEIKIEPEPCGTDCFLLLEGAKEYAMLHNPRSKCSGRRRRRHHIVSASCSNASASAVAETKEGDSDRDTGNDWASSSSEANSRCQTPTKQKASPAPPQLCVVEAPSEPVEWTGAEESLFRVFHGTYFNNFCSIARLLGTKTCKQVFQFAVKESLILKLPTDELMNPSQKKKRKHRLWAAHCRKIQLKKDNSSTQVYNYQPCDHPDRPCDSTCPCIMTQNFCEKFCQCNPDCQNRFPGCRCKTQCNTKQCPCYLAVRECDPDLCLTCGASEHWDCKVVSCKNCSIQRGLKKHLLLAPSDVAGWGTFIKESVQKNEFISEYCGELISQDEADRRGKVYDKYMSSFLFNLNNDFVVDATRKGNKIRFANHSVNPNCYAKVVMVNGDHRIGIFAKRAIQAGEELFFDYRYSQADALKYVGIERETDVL
The experiment in a line: Binding affinity to EZH1 (unknown origin).

Data set [7] is described as follows: Thermodynamic solubility in water at 25 degC using crystalline form. Type of data set: physicochemical. Particulars: read-out: Therm_solubility.
For data set [8], the target named is Histone-lysine N-methyltransferase EZH2 (Homo sapiens, UniProt Q15910). The experiment in a line: Inhibition of EZH2 in human KARPAS422 cells assessed as reduction in H3K27me3 level after 72 hrs by ELISA. (In general: An ELISA detects its analyte on a solid surface through an enzyme-linked reagent.)
Histone-lysine N-methyltransferase EZH2, sequence (Q15910 whole entry): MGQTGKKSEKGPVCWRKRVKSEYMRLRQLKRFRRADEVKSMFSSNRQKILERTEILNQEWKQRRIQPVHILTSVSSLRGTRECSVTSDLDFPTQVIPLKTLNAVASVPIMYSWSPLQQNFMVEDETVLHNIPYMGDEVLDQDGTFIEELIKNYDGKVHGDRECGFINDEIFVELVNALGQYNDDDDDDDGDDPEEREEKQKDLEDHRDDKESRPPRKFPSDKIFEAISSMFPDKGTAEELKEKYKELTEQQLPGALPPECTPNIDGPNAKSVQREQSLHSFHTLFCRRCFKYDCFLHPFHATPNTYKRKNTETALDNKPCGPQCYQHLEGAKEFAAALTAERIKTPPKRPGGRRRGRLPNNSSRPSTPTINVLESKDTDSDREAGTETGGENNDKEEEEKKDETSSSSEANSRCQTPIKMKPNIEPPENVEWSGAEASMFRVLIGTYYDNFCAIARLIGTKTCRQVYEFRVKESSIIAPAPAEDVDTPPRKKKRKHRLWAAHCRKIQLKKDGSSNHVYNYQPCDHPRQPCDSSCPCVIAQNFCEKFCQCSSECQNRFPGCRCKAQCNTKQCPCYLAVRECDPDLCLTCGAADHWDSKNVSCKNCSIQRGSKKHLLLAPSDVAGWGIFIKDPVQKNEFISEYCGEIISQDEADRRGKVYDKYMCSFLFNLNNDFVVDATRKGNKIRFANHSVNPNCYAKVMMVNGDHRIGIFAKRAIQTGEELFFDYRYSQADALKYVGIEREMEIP

Cytochrome P450 2D6, sequence (P10635 whole entry): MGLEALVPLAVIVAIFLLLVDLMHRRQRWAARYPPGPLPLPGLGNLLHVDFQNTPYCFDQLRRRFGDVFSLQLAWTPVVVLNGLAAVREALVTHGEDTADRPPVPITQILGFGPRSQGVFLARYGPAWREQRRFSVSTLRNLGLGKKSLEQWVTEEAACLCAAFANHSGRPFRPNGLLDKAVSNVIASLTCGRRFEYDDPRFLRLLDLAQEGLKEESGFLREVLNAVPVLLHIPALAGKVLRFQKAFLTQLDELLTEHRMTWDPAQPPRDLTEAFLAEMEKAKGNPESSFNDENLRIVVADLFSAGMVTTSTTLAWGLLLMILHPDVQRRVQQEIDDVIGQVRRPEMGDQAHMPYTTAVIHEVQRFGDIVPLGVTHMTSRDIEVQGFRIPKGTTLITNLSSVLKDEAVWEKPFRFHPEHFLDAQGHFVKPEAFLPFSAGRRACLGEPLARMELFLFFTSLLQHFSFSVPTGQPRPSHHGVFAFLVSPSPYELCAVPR
Voltage-gated inwardly rectifying potassium channel KCNH2, sequence (Q12809 whole entry): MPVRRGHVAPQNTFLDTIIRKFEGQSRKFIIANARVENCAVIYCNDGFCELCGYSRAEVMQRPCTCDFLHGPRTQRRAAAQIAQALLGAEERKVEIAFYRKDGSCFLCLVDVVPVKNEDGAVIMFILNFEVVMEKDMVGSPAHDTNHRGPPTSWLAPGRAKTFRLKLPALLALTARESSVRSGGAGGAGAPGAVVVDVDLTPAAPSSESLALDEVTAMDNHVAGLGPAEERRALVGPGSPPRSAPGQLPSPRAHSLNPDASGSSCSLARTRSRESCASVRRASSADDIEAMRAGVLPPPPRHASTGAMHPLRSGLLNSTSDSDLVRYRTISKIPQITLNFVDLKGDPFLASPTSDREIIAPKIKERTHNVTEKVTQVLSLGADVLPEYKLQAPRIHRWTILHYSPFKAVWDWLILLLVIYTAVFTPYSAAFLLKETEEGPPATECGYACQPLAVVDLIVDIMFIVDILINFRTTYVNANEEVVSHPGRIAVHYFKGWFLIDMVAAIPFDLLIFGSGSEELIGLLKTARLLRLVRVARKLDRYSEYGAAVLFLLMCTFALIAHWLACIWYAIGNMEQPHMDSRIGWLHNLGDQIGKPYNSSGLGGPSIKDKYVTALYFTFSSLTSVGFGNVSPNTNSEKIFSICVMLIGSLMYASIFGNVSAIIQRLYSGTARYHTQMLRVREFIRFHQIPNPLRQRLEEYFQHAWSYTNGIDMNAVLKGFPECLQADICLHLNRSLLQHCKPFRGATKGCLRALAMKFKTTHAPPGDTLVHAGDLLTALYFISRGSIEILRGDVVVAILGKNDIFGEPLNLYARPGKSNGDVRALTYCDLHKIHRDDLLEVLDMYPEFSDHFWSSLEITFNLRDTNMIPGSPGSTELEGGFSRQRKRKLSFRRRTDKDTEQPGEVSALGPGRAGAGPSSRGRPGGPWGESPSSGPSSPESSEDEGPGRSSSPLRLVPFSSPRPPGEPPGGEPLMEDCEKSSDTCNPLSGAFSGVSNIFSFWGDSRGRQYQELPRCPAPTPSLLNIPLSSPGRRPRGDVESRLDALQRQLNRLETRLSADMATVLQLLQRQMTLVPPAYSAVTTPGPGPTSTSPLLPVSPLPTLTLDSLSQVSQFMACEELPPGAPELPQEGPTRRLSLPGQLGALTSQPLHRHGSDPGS

`COc1cc(C)[nH]c(=O)c1CN1CCc2c(Cl)cc([C@H](OC)C3COC3)c(Cl)c2C1=O` [MEVROMETOSTAT]: the outcome in data set [1] was Active. For the same compound, in data set [2], the inhibition in vivo at 100 mg/kg was found to be 45.4%. For the same compound, the values for the IC50 in data set [3], in data set [5] and in data set [8] were greater than 100 µM, greater than 30 µM and 4 nM, respectively. Further, in data set [4], the Time fell in the range of 7 to 24 h. Moreover, the Ki in data set [6] was 70 nM. The solubility thermodynamic in data set [7] amounted to 315 µg/mL (≈ 674 µM).
